In data set [1] the target is T1, CML18 (Arabidopsis thaliana, UniProt Q9M8U1).
T1 sequence (Q9M8U1 1-165): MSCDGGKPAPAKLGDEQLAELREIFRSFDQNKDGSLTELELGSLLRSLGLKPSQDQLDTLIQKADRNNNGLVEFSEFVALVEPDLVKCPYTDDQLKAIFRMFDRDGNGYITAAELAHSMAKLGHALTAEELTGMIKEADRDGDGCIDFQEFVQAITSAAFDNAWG
Briefly: Far-UV circular dichroism of CML18:CML-BD complex. It counts as binding. Summed up:
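Far-UV CD (320–202 nm, 20°C, 1.0-mm quartz cuvette) of decalcified CML18, the synthetic CBD peptide, and a 1:1 protein:peptide mixture, each at pH 6.3 and 8.3. The spectrum expected for non-interacting samples was calculated as the sum of the two individual spectra and compared with the mixture.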
For orientation: Circular dichroism is widely used to follow secondary structure.

The target in data set [2] is T1, CML18. Put plainly: Isothermal titration calorimetry, CBD peptide. It counts as binding. Summed up: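 ITC at 25°C: 200 μM CML18 was titrated into 20 μM CBD peptide in 2-μl injections at 150-s intervals, stirred at 750 rpm, in buffer C (pH 6.3) or D (pH 8.3), with 18 μM EGTA or 180 μM Ca2+. Heats from ligand-into-buffer controls were subtracted. Two titrations were run for each of two independent protein preparations.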
For orientation: In ITC the heat of successive injections is recorded.

The test system of the next data set is NHX1. Briefly: Yeast two-hybrid assay, CMD1 with NHX1. The settings on record: fig. S1A. The data set is classed as cell-based, Arabidopsis.
In the next data set the test system is C terminus of NHX1. Briefly: Yeast two-hybrid assay, dimerization with C terminus of NHX1. The note with it: fig. S2; cytosolic C-terminal domains. It counts as cell-based, Arabidopsis.
Data set [3] has as its system CML18. Put plainly: Bimolecular fluorescence complementation, interaction with CML18. The data set is classed as cell-based, Arabidopsis. The settings on record: leaves of N. benthamiana. Summed up: (§1)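 Agrobacterium GV3101 carrying BiFC constructs was co-infiltrated with a p19-transformed strain into 5- to 6-week-old N. benthamiana leaves. Full-length NHX1 or NHX2 and CML18 were each fused to complementary halves of eYFP. Empty pSPYCE(M) served as negative control. The lower epidermis was imaged by confocal microscopy (515-nm laser, 60× objective) under constant imaging settings, using a YFP filter.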

The subject of a further data set is NHX2. Briefly: Bimolecular fluorescence complementation, interaction with NHX2. It counts as cell-based, Arabidopsis. The settings on record: leaves of N. benthamiana. An outline of the steps: as §1
Data set [4] deals with CML18. Put plainly: Yeast two-hybrid assay, interaction with CML18. It counts as cell-based, Arabidopsis. The note with it: C-terminal cytosolic fragments; selective YNB media. An outline of the steps: (§2)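 Strain AH109 was cotransformed with NHX C-terminal fragments in pGBKT7 (GAL4 BD) and CML17 or CML18 in pGADT7 (GAL4 AD), selected on YNB-Trp-Leu. Cultures were grown at 28°C to saturation (OD600 ~2), then 5-μl drops of 10-fold dilutions were spotted on YNB-Trp-Leu, -His-Trp-Leu and -Ade-Trp-Leu. Plates were incubated at 28°C for 3–4 days. p53/pSV40 served as positive control, empty vectors as negative.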

Data set [5] deals with AXT3K strain. Briefly: Complementation assay, hygromycin B resistance of yeast AXT3K. The data set is classed as cell-based, Saccharomyces cerevisiae.
Data set [6] has as its system AXT3K strain. Put plainly: Growth of AXT3K in pH-buffered liquid media with hygromycin B. It counts as cell-based, Saccharomyces cerevisiae. The settings on record: buffered at acidic or neutral pH; OD600 after 24h. Summed up: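 Strain AXT3K (ena1-4, nha1 and nhx1 deletions; HygB-sensitive) carried NHX1 alleles in pDR195, selected on YNB lacking His and Ura. Cultures were grown overnight at 30°C and adjusted to OD600 0.5. Then 20 μl was inoculated into 200 μl liquid medium per well and serially diluted 10-fold. Incubation was at 30°C, with OD600 read at 24 and 48 h. Three independent transformants were tested per construct.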

The next data set relates to yeast vacuoles. Put plainly: Vacuolar pH of yeast by BCECF-AM. It counts as cell-based, Saccharomyces cerevisiae. The note with it: n = 8.
In the next data set the test system is NHX1 to NHX4. Briefly: Yeast two-hybrid assay, CML17 with vacuolar NHX1 to NHX4. It counts as cell-based, Arabidopsis. The settings on record: fig. S1B. Summed up: as §2
The target in data set [7] is CML-BD peptide, synthetic peptide of the CML18-binding motif of NHX1 (residues D485 to R518) (Arabidopsis thaliana). Briefly: ITC.
Data set [8] shares this target. Briefly: ITC. The source holds these as a separate data set.
The subject of a further data set is CBD. Put plainly: Split-ubiquitin assay, interaction of pore domain with CBD. The settings on record: yeast; YNB without adenine and histidine, 3 days at 28°C. The data set is classed as cell-based, Arabidopsis. An outline of the steps: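 Split-ubiquitin assay in yeast: NHX1 pore domain (residues M1–T292) was fused to Cub-PLV (pMetYCgate). The CBD (S486–G516) or the intervening loop (L453–N480) was fused to NubG (pNXgate32). KAT1 served as dimerisation positive control and CBD negative control. Double transformants were spotted on YNB with and without adenine and histidine. Expression was checked by HA/c-Myc immunoblot.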

“Also recorded” adds a separate entry of the source. Read-outs that look alike come from different tables or passages of the source. Ends that are not written are not given here.

As usually defined, the Kd is the constant that tells how readily two partners part at equilibrium.

With “DSIRGFLTRPTRTVHYYWRQFDDSFMRPVFGGR [CML-BD]”, the “helical content in solution” value on CML18 [1] (far-UV CD, 20°C, peptide alone) was “no helical content”. Further, the “binding of CML18 to CBD peptide, pH dependence” value on CML18 [1] (far-UV CD, pH 6.3 versus 8.3) is given as “mostly favored at acidic pH”. The “α-helical content of the mixture with CML18” value at CML18 [1] (pH 6.3, 1:1 protein:peptide, far-UV CD, relative to CML18 alone) is reported as “increased α-helical content”. Also, the “interaction with CML18” value at CML18 [1] (pH 8.3, absence of Ca2+) is listed as “no interaction is observed”. For the same molecule, at CML18 [1] (pH 8.3, 1:1 protein:peptide, far-UV CD), the “helicity of the mixture with CML18” value is on record as “only a small increase in helicity”. Besides, the “complex formation with CML18” value at CML18 [2] (pH 6.3, presence of Ca2+) is “high-affinity complex is formed”. In addition, the “CML-BD binding sites per CML18 monomer” value at CML18 [2] (pH 6.3, model fit, equal affinity) is “two CML-BD binding sites with equal affinity per CML18 monomer”.

For the molecule “CMD1: the only calmodulin protein produced in S. cerevisiae”, in the data set with NHX1, the “interaction with NHX1 (Y2H)” value is given as “negative results”.

B1: NHX1: vacuolar K+/H+ exchanger of Arabidopsis; C-terminal T435 to A538 in Y2H (protein, UniProt Q68KI4 435-538, looked up, fragment)
chain: TKPLISYLLPHQNATTSMLSDDNTPKSIHIPLLDQDSFIEPSGNHNVPRPDSIRGFLTRPTRTVHYYWRQFDDSFMRPVFGGRGFVPFVPGSPTERNPPDLSKA
Take B1: the “homodimerization / heterodimerization (Y2H)” value in the data set on C terminus of NHX1 is “positive results”. In addition, the “interaction with CML18 (BiFC)” value in the data set on CML18 [3] is recorded as “interacted with CML18”. In the data set with NHX2, the “interaction with NHX2 (BiFC)” value was “interacted with NHX2-cYFP”. For the same molecule, in the data set on CML18 [4], the “interaction with CML18 (Y2H)” value was “strongly; also recorded: CML18 binding was confirmed”. In the data set on AXT3K strain [5] (YPD + HygB (50 μg/ml), 30°C), the “HygB resistance / protein activity in AXT3K” value was “suppressed the HygB sensitivity”.

B2: D506N (protein, UniProt Q68KI4 1-538, looked up, variant D506N)
Sodium/hydrogen exchanger 1: MLDSLVSKLPSLSTSDHASVVALNLFVALLCACIVLGHLLEENRWMNESITALLIGLGTGVTILLISKGKSSHLLVFSEDLFFIYLLPPIIFNAGFQVKKKQFFRNFVTIMLFGAVGTIISCTIISLGVTQFFKKLDIGTFDLGDYLAIGAIFAATDSVCTLQVLNQDETPLLYSLVFGEGVVNDATSVVVFNAIQSFDLTHLNHEAAFHLLGNFLYLFLLSTLLGAATGLISAYVIKKLYFGRHSTDREVALMMLMAYLSYMLAELFDLSGILTVFFCGIVMSHYTWHNVTESSRITTKHTFATLSFLAETFIFLYVGMDALDIDKWRSVSDTPGTSIAVSSILMGLVMVGRAAFVFPLSFLSNLAKKNQSEKINFNMQVVIWWSGLMRGAVSMALAYNKFTRAGHTDVRGNAIMITSTITVCLFSTVVFGMLTKPLISYLLPHQNATTSMLSDDNTPKSIHIPLLDQDSFIEPSGNHNVPRPDSIRGFLTRPTRTVHYYWRQFNDSFMRPVFGGRGFVPFVPGSPTERNPPDLSKA
Take B2: the “activity irrespective of pH of growth media” value with AXT3K strain [6] was “inactive”. Besides, the “vacuolar pH (pHvac)” value in the data set with yeast vacuoles was “overly acidic”. The “interaction with CML18 (Y2H)” value with CML18 [4] is on record as “lost the ability to bind CML18”. Moreover, the “HygB resistance / protein activity in AXT3K” value was “inactive; also recorded: unable to suppress the sensitivity of the nhx1 mutant to HygB” in the data set with AXT3K strain [5] (YPD + HygB (50 μg/ml), 30°C) and “inactive” in the data set on AXT3K strain [5] (in combination with H499L).

B3: CML17: calmodulin-like protein of Arabidopsis, At1g32250 (protein)
chain: MSHKVSKKLDEEQINELREIFRSFDRNKDGSLTQLELGSLLRALGVKPSPDQFETLIDKADTKSNGLVEFPEFVALVSPELLSPAKRTTPYTEEQLLRLFRIFDTDGNGFITAAELAHSMAKLGHALTVAELTGMIKEADSDGDGRINFQEFAKAINSAAFDDIWG
modifications: left off: Gal4 activation domain (vector pGADT7), end not stated, kept
For B3, the “interaction with vacuolar NHX1 to NHX4 (Y2H)” value in the data set on NHX1 to NHX4 is “failed to demonstrate interaction”.

B4: CML18, recombinant, purified (natural protein)
chain: MSCDGGKPAPAKLGDEQLAELREIFRSFDQNKDGSLTELELGSLLRSLGLKPSQDQLDTLIQKADRNNNGLVEFSEFVALVEPDLVKCPYTDDQLKAIFRMFDRDGNGYITAAELAHSMAKLGHALTAEELTGMIKEADRDGDGCIDFQEFVQAITSAAFDNAWG
On to B4, for which, in data set [7], the Kd stood at 3020 nM and the stoichiometry N (CML-BD binding sites per CML18 monomer) came to 2. The same molecule came in with a Kd in [8] of 2210 nM.

B5: pore domain (TM1 to TM9): pore domain of NHX1 (residues M1 to T292) fused to Cub-PLV (protein)
chain: MLDSLVSKLPSLSTSDHASVVALNLFVALLCACIVLGHLLEENRWMNESITALLIGLGTGVTILLISKGKSSHLLVFSEDLFFIYLLPPIIFNAGFQVKKKQFFRNFVTIMLFGAVGTIISCTIISLGVTQFFKKLDIGTFDLGDYLAIGAIFAATDSVCTLQVLNQDETPLLYSLVFGEGVVNDATSVVVFNAIQSFDLTHLNHEAAFHLLGNFLYLFLLSTLLGAATGLISAYVIKKLYFGRHSTDREVALMMLMAYLSYMLAELFDLSGILTVFFCGIVMSHYTWHNVT
modifications: left off: Cub-PLV, end not stated, kept
Consider B5, for which the “interaction with CBD (split-ubiquitin)” value in the data set on CBD is listed as “confirmed”.

(Values after publication PMC11559620 (Science Advances, 2024).)
